Measurements published in ChEMBL document CHEMBL2401735, “Synthesis and cytotoxicity of novel (thiazol-2-yl)hydrazine derivatives as promising anti-Candida agents” (Eur J Med Chem, 2013).
In brackets after ≈: the same amount, converted by molar mass.

Legend:
[1] = tested on: Streptococcus alpha-hemolyticus; test: Antibacterial activity against Streptococcus alpha-hemolyticus assessed as growth inhibition after 18 to 22 hrs by broth microdilution method
Proteus mirabilis = test: Antibacterial activity against Proteus mirabilis assessed as growth inhibition after 18 to 22 hrs by broth microdilution method; assay type: functional
Summary of the method: (§1)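 Bacterial isolates subcultured for purity, identified conventionally. Broth microdilution per NCCLS in Mueller-Hinton II broth; plates with growth control (no compound) and medium-only control, incubated 18-22 h at 35 °C. MIC taken as lowest concentration giving complete growth inhibition by unaided eye.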

Candida tropicalis = test: Anticandida activity against Candida tropicalis clinical isolate assessed as growth inhibition after 24 hrs by broth microdilution method; assay type: functional
Summary of the method: (§2)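 Clinical Candida isolates subcultured for purity and optimal growth before testing; compounds dissolved in DMSO. Broth microdilution per NCCLS in Sabouraud dextrose broth, serial dilutions, inoculum about 10³/mL, with growth control and medium-only control; 24 h incubation at 37 °C. MIC is the lowest concentration giving complete visible inhibition.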

Candida albicans = test: Anticandida activity against Candida albicans clinical isolate assessed as growth inhibition after 24 hrs by broth microdilution method; assay type: functional
Summary of the method: as §2

Staphylococcus warneri = test: Antibacterial activity against Staphylococcus warneri assessed as growth inhibition after 18 to 22 hrs by broth microdilution method; assay type: functional
Summary of the method: as §1

Nakaseomyces glabratus = test: Anticandida activity against Candida glabrata clinical isolate assessed as growth inhibition after 24 hrs by broth microdilution method; assay type: functional
Summary of the method: as §2

Enterococcus faecalis = test: Antibacterial activity against […] assessed as growth inhibition after 18 to 22 hrs by broth microdilution method; assay type: functional
Summary of the method: as §1

Candida parapsilosis = test: Anticandida activity against Candida parapsilosis clinical isolate assessed as growth inhibition after 24 hrs by broth microdilution method; assay type: functional; conditions: Lodderomyces parapsilosis
Summary of the method: as §2

[Candida] sake = Anticandida activity against Candida sake clinical isolate assessed as growth inhibition after 24 hrs by broth microdilution method; assay type: functional; conditions: Fermentozyma sake
Summary of the method: as §2

Klebsiella oxytoca = test: Antibacterial activity against Klebsiella oxytoca assessed as growth inhibition after 18 to 22 hrs by broth microdilution method; assay type: functional
Summary of the method: as §1

Escherichia coli = test: Antibacterial activity against Escherichia coli assessed as growth inhibition after 18 to 22 hrs by broth microdilution method; assay type: functional
Summary of the method: as §1

Enterobacter sp. = test: Antibacterial activity against Enterobacter spp. assessed as growth inhibition after 18 to 22 hrs by broth microdilution method; assay type: functional
Summary of the method: as §1

Staphylococcus aureus = test: Antibacterial activity against Staphylococcus aureus assessed as growth inhibition after 18 to 22 hrs by broth microdilution method; assay type: functional
Summary of the method: as §1

Pichia kudriavzevii = test: Anticandida activity against Candida krusei clinical isolate assessed as growth inhibition after 24 hrs by broth microdilution method; assay type: functional
Summary of the method: as §2

SMILES	MIC [1]	MIC (Proteus mirabilis)	MIC (Candida tropicalis)	MIC (Candida albicans)	MIC (Staphylococcus warneri)	MIC (Nakaseomyces glabratus)	MIC (Enterococcus faecalis)	MIC (Candida parapsilosis)	MIC ([Candida] sake)	MIC (Klebsiella oxytoca)	MIC (Escherichia coli)	MIC (Enterobacter sp.)	MIC (Staphylococcus aureus)	MIC (Pichia kudriavzevii)
COc1ccc(-c2csc(N/N=C(\C)CC(C)C)n2)cc1	> 256 µg/mL	> 256 µg/mL	16 µg/mL (≈ 52.7 µM)	4 µg/mL (≈ 13.2 µM)	> 256 µg/mL	8 µg/mL (≈ 26.4 µM)	> 256 µg/mL	16 µg/mL (≈ 52.7 µM)	16 µg/mL (≈ 52.7 µM)	> 256 µg/mL	> 256 µg/mL	> 256 µg/mL	> 256 µg/mL	16 µg/mL (≈ 52.7 µM)
CCCCCC/C(C)=N/Nc1nc(-c2ccc(OC)cc2)cs1	> 256 µg/mL	> 256 µg/mL	32 µg/mL (≈ 96.5 µM)	8 µg/mL (≈ 24.1 µM)	> 256 µg/mL	8 µg/mL (≈ 24.1 µM)	> 256 µg/mL	16 µg/mL (≈ 48.3 µM)	16 µg/mL (≈ 48.3 µM)	> 256 µg/mL	> 256 µg/mL	> 256 µg/mL	> 256 µg/mL	16 µg/mL (≈ 48.3 µM)
COc1ccc(-c2csc(N/N=C(\C)C3CCCCC3)n2)cc1	> 256 µg/mL	> 256 µg/mL	16 µg/mL (≈ 48.6 µM)	2 µg/mL (≈ 6.07 µM)	> 256 µg/mL	4 µg/mL (≈ 12.1 µM)	> 256 µg/mL	16 µg/mL (≈ 48.6 µM)	16 µg/mL (≈ 48.6 µM)	> 256 µg/mL	> 256 µg/mL	> 256 µg/mL	> 256 µg/mL	16 µg/mL (≈ 48.6 µM)
COc1ccc(-c2csc(NN=C3CCCCCCC3)n2)cc1	> 256 µg/mL	> 256 µg/mL	16 µg/mL (≈ 48.6 µM)	2 µg/mL (≈ 6.07 µM)	> 256 µg/mL	4 µg/mL (≈ 12.1 µM)	> 256 µg/mL	16 µg/mL (≈ 48.6 µM)	16 µg/mL (≈ 48.6 µM)	> 256 µg/mL	> 256 µg/mL	> 256 µg/mL	> 256 µg/mL	16 µg/mL (≈ 48.6 µM)
COc1ccc(-c2csc(N/N=C3/C=CC(C)(C)CC3)n2)cc1	> 256 µg/mL	> 256 µg/mL	256 µg/mL (≈ 782 µM)	8 µg/mL (≈ 24.4 µM)	> 256 µg/mL	32 µg/mL (≈ 97.7 µM)	> 256 µg/mL	64 µg/mL (≈ 195 µM)	256 µg/mL (≈ 782 µM)	> 256 µg/mL	> 256 µg/mL	> 256 µg/mL	> 256 µg/mL	256 µg/mL (≈ 782 µM)
COc1ccc(-c2csc(NN=C(C)C)n2)c(OC)c1	> 256 µg/mL	> 256 µg/mL	256 µg/mL (≈ 879 µM)	128 µg/mL (≈ 439 µM)	> 256 µg/mL	128 µg/mL (≈ 439 µM)	> 256 µg/mL	256 µg/mL (≈ 879 µM)	256 µg/mL (≈ 879 µM)	> 256 µg/mL	> 256 µg/mL	> 256 µg/mL	> 256 µg/mL	256 µg/mL (≈ 879 µM)
CC/C(C)=N/Nc1nc(-c2ccc(OC)cc2OC)cs1	> 256 µg/mL	> 256 µg/mL	256 µg/mL (≈ 838 µM)	64 µg/mL (≈ 210 µM)	> 256 µg/mL	128 µg/mL (≈ 419 µM)	> 256 µg/mL	256 µg/mL (≈ 838 µM)	256 µg/mL (≈ 838 µM)	> 256 µg/mL	> 256 µg/mL	> 256 µg/mL	> 256 µg/mL	256 µg/mL (≈ 838 µM)
CCC/C(C)=N/Nc1nc(-c2ccc(OC)cc2OC)cs1	> 256 µg/mL	> 256 µg/mL	256 µg/mL (≈ 801 µM)	128 µg/mL (≈ 401 µM)	> 256 µg/mL	128 µg/mL (≈ 401 µM)	> 256 µg/mL	256 µg/mL (≈ 801 µM)	256 µg/mL (≈ 801 µM)	> 256 µg/mL	> 256 µg/mL	> 256 µg/mL	> 256 µg/mL	256 µg/mL (≈ 801 µM)
CCC(CC)=NNc1nc(-c2ccc(OC)cc2OC)cs1	> 256 µg/mL	> 256 µg/mL	256 µg/mL (≈ 801 µM)	128 µg/mL (≈ 401 µM)	> 256 µg/mL	128 µg/mL (≈ 401 µM)	> 256 µg/mL	256 µg/mL (≈ 801 µM)	256 µg/mL (≈ 801 µM)	> 256 µg/mL	> 256 µg/mL	> 256 µg/mL	> 256 µg/mL	256 µg/mL (≈ 801 µM)
COc1ccc(-c2csc(N/N=C(\C)CC(C)C)n2)c(OC)c1	> 256 µg/mL	> 256 µg/mL	256 µg/mL (≈ 768 µM)	128 µg/mL (≈ 384 µM)	> 256 µg/mL	128 µg/mL (≈ 384 µM)	> 256 µg/mL	256 µg/mL (≈ 768 µM)	256 µg/mL (≈ 768 µM)	> 256 µg/mL	> 256 µg/mL	> 256 µg/mL	> 256 µg/mL	256 µg/mL (≈ 768 µM)
C=CCC/C(C)=N/Nc1nc(-c2ccc(OC)cc2OC)cs1	> 256 µg/mL	> 256 µg/mL	256 µg/mL (≈ 772 µM)	64 µg/mL (≈ 193 µM)	> 256 µg/mL	128 µg/mL (≈ 386 µM)	> 256 µg/mL	256 µg/mL (≈ 772 µM)	256 µg/mL (≈ 772 µM)	> 256 µg/mL	> 256 µg/mL	> 256 µg/mL	> 256 µg/mL	256 µg/mL (≈ 772 µM)
CCCCC/C(C)=N/Nc1nc(-c2ccc(OC)cc2OC)cs1	> 256 µg/mL	> 256 µg/mL	256 µg/mL (≈ 737 µM)	64 µg/mL (≈ 184 µM)	> 256 µg/mL	128 µg/mL (≈ 368 µM)	> 256 µg/mL	256 µg/mL (≈ 737 µM)	256 µg/mL (≈ 737 µM)	> 256 µg/mL	> 256 µg/mL	> 256 µg/mL	> 256 µg/mL	256 µg/mL (≈ 737 µM)
